Bioassay records from PubChem BioAssay.
Hits are enriched below; roughly 3.3% of the tested compounds scored in any of these assays.
SENP8 block-1 – SENP8 protease inhibition; Q96LD8; purified SENP8, Z-RLRGG-aminoluciferin cleavage, luminescence; inhibition, % at 10 µM; 330,000 compounds, 1.2% hits; AID 2540; in the data active = inhibition above about 50%
NRP1-CendR mod – alters CendR peptide binding to human NRP-1 | inhibition, % at 25 µM | FAM-RPARPAR peptide binding to NRP-1, fluorescence polarization | 360,000 compounds, 0.85% hits | O14786;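 active = inhibition or corrected inhibition above about 18%, plus a signal ratio from 0.5 to 1.5, limit read from the data, passing the limit was not always enough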
SENP6 inh – inhibitors of human SENP6 protease; 330,000 compounds, 1.8% hits; AID 2599; Recombinant SENP6 catalytic domain, aminoluciferin luminescence; inhibition, % at 10 µM;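 active = inhibition above about 50% at the single tested dose, limit read from the data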;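 note: plate controls were DMSO wells with enzyme for no effect and DMSO wells lacking enzyme for full effect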
SENP7 inh – SENP7 protease inhibition; Q9BQF6; recombinant SENP7, Z-RLRGG-aminoluciferin luminescence, 40 min; inhibition, % at 5 µM; 330,000 compounds, 1.5% hits; AID 434973;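 active = inhibition above about 50% at the single test dose, limit read from the data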;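 note: plate controls were DMSO with enzyme for no effect and no enzyme buffer wells for full effect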
Target sequence (Q9BQF6 706-1050 limits assumed): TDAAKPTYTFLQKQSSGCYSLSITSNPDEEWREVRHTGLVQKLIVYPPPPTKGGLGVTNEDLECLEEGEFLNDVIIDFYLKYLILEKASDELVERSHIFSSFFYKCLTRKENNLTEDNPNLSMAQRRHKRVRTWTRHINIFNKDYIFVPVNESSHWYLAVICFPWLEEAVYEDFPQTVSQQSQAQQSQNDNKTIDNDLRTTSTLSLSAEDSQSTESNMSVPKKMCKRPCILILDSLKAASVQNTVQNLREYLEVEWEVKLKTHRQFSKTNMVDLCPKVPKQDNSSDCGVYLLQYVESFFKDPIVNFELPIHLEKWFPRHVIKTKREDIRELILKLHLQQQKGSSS
SENP8 block-2 – SENP8 (human) protease inhibition. recombinant SENP8, Nedd8 substrate fluorescence. inhibition, % at 20 µM. 360,000 compounds, 0.64% hits; in the data active = inhibition mostly above about 40%, no sharp cut-off; inactive = mostly below about 27%
SENP1 FRET inh – blocks the human SENP1 SUMO protease catalytic domain; 360,000 compounds, 0.21% hits; Q9P0U3; recombinant SENP1 catalytic domain, CyPet-SUMO1-YPet FRET cleavage; inhibition, % at 10 µM;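 active = inhibition at least 30% at 10 µM, raw YFP signal under a set limit, fluorescence ratio 0.5 to 1.5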;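 note: 0% = enzyme with DMSO and 100% = no enzyme wells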
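Controls: no-enzyme wells low, DMSO-plus-enzyme wells high control. Test system: human recombinant His6-tagged SENP1 catalytic domain enzyme. Reagent: SFCypet-SUMO1-SFYpet FRET protein substrate, 25 nM final. Doses: one dose per compound, 10 µM, 0.5% DMSO. Detection: FRET, CFP and YFP emission. Timing: 50 min reaction at room temperature.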
SENP8 conf – confirmation of human SENP8 protease inhibitors; inhibition, % at 12.5 µM; shares compounds with SENP7 inh; 6,200 compounds, 40% hits; Recombinant SENP8, Z-RLRGG-aminoluciferin luminescence, 60 min; AID 488912;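 active = mean inhibition across replicates above about 50%, limit read from the data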
SENP6 conf – human SENP6 inhibition, confirmed; shares compounds with SENP7 inh; recombinant SENP6, Z-RLRGG-aminoluciferin luminescence; inhibition, % at 12.5 µM; 6,200 compounds, 58% hits
SENP7 conf – confirmation of human SENP7 protease inhibitors | shares compounds with SENP7 inh | recombinant SENP7, Z-RLRGG-aminoluciferin luminescence, 40 min | inhibition, % at 12.5 µM | 6,200 compounds, 69% hits | AID 488917
Casp3 SENP sel – caspase-3 inhibition (SENP selectivity assay) | shares compounds with SENP7 inh | purified caspase-3, Z-DEVD-aminoluciferin luminescence, 60 min | inhibition, % at 12.5 µM | 6,200 compounds, 60% hits;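 active = mean inhibition above about 50%, limit read from the data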;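 note: plate controls were enzyme with DMSO for no effect and wells without caspase-3 for full effect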
SENP luc ctr – interferes with luciferase luminescence in SENP counter-screen; AID 488919; shares compounds with SENP7 inh; Pre-incubated SENP8/Z-RLRGG-aminoluciferin, luciferase luminescence interference; 6,200 compounds, 39% hits; inhibition, % at 12.5 µM;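 active = mean inhibition above about 50% when retested at one dose, limit read from the data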;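 note: plate controls were DMSO wells with completed reaction for no effect and substrate without enzyme for full effect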
Starred values were filed as active, the others as inactive.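 Rule for the calls, unless noted: active = mean inhibition above about 50% in the one-dose retest (limit read from the data); inactive = the rest.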

`CC(=O)Nc1cccc(-c2nc3ccccc3n2C(C)C(=O)NC(C)(C)C)c1` (configuration not stated) gave NRP1-CendR mod 4, SENP8 block-2 -26 and SENP1 FRET inh 2.
For CC1=C(C(=O)N2CCCCCC2)CC(CC(=O)NCC2CCCCC2)C(=O)N1Cc1ccc(F)cc1 (configuration not stated) the results were NRP1-CendR mod -13, SENP8 block-2 9 and SENP1 FRET inh 0.
Screening CCOc1ccc(/C=C/C2=NNC(=O)CC2)cc1 returned SENP8 block-1 55*, NRP1-CendR mod 6, SENP6 inh 70*, SENP7 inh 74*, SENP8 block-2 -5, SENP1 FRET inh 1, SENP8 conf -24, SENP6 conf 52*, SENP7 conf 88*, Casp3 SENP sel 86* and SENP luc ctr 68*.
For CC(C)=CCCC(C)c1cc(C(=O)NCCc2ccc(O)cc2)c(N)s1 (configuration not stated) the results were NRP1-CendR mod -15, SENP8 block-2 11 and SENP1 FRET inh 2.
O=C(Nc1scc(-c2ccc(F)cc2)c1C(=O)O)c1ccco1 was read as SENP8 block-1 71*, NRP1-CendR mod 5, SENP6 inh 86*, SENP7 inh 46, SENP8 block-2 -114, SENP1 FRET inh -1, SENP8 conf -6, SENP6 conf 77*, SENP7 conf 93*, Casp3 SENP sel 87* and SENP luc ctr 81*.
Screening Cc1nn(-c2ccccc2)c(Cl)c1/C=N/NC(=O)c1[nH]ncc1Br returned SENP8 block-1 92*, NRP1-CendR mod -2, SENP6 inh 92*, SENP7 inh 95*, SENP8 block-2 9, SENP1 FRET inh -2, SENP8 conf 8, SENP6 conf 94*, SENP7 conf 102*, Casp3 SENP sel 95* and SENP luc ctr 20.
Cn1cccc1C(=O)C(=O)Nc1cc(Cl)cc(Cl)c1 was read as SENP8 block-1 67*, NRP1-CendR mod 7, SENP6 inh 73*, SENP7 inh 94*, SENP8 block-2 24, SENP1 FRET inh 1, SENP8 conf 35, SENP6 conf 53*, SENP7 conf 88*, Casp3 SENP sel 58* and SENP luc ctr -1.
For CC1(c2nnnn2-c2ccc3c(c2)OCCO3)CCC(=O)N1CCOc1ccccc1 (configuration not stated) the results were NRP1-CendR mod 3, SENP8 block-2 18 and SENP1 FRET inh 0.
CN1CCN(C2CN(Cc3cn(Cc4ccccc4)nn3)S(=O)(=O)C2)CC1 (configuration not stated) was read as NRP1-CendR mod 5, SENP8 block-2 19 and SENP1 FRET inh -1.
CCc1sc(C(=O)Nc2cccnc2)cc1Br was read as SENP8 block-1 60*, NRP1-CendR mod 3, SENP6 inh 84*, SENP7 inh 79*, SENP8 block-2 14, SENP1 FRET inh 3, SENP8 conf 0, SENP6 conf 67*, SENP7 conf 91*, Casp3 SENP sel 64* and SENP luc ctr 72*.
For C[C@@H](c1ccccc1)N1C[C@H](COCc2ccccc2)Oc2cc(N3CC[C@H](N(C)C)C3)ccc2S1(=O)=O the results were NRP1-CendR mod 2, SENP8 block-2 -6 and SENP1 FRET inh 0.
